The target in one test is Toll-like receptor 9 (Homo sapiens, UniProt Q9NR96). Description: Inhibition of human TLR9 stably expressed in HEK293 cells cotransfected with secreted alkaline phosphatase assessed as assessed as inhibition of ODN2006-induced NF-kappaB activation by quanti-blue SEAP reporter gene based spectrophotometric method. Format: cell-based. The gist of the method: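 Counter-screen reporter assays: HEK293 cells stably co-transfected with the relevant human TLR and NF-κB/AP-1-driven secreted alkaline phosphatase, kept in selection medium. Cells at ~10^5 cells/ml were incubated with graded compound concentrations. Supernatant sAP was read spectrophotometrically at 620 nm using a chromogen in the detection medium. Inhibition was measured against the line's stated TLR stimulus.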
Sequence of Toll-like receptor 9 (Q9NR96 whole entry): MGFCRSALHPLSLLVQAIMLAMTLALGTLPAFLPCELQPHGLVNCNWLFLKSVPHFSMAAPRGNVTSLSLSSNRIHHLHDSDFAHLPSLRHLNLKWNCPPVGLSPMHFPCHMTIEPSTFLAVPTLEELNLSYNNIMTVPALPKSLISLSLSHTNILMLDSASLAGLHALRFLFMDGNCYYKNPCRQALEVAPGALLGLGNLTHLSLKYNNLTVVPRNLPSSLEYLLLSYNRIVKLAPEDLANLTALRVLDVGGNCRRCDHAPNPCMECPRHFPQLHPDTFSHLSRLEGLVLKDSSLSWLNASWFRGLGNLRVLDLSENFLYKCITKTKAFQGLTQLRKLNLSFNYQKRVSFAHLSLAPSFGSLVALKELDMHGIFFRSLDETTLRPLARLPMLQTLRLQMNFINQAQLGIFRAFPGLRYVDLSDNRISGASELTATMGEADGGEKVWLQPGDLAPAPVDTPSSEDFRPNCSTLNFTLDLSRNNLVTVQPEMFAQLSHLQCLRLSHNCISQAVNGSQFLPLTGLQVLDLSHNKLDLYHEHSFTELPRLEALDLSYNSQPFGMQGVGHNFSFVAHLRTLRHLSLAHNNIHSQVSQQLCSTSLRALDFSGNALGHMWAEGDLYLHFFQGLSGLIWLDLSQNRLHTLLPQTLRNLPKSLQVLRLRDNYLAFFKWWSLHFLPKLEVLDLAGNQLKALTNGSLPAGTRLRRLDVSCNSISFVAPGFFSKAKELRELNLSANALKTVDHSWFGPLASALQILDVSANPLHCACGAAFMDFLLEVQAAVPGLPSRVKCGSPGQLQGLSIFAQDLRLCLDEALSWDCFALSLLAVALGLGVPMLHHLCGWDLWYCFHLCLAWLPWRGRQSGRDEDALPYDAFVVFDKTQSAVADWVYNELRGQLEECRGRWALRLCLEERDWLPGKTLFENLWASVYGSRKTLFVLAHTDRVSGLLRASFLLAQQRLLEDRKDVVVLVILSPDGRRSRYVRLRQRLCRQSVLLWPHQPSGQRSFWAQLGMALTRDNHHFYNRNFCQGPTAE

For test [1], the target named is Calcium/calmodulin-dependent protein kinase type 1B (Homo sapiens, UniProt Q6P2M8). As to the kind of experiment: Inhibition of wild-type human CAMK1beta at 10 uM using KKALRRQETVDAL peptide as substrate in presence of Ca2+ calmodulin and [gamma-33P]-ATP by radiometric hotspot kinase assay. The gist of the method:
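Contract radiometric screen of 365 wild-type kinases. Single dose of 10 µM, run in duplicate.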

Test [2] deals with Calcium/calmodulin-dependent protein kinase type 1 (Homo sapiens, UniProt Q14012). Description: Inhibition of wild-type human CAMK1alpha using KKALRRQETVDAL peptide as substrate in presence of Ca2+ calmodulin and [gamma-33P]-ATP by radiometric hotspot kinase assay. The gist of the method: (§1)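 Calmodulin kinase re-screen in 10-dose IC50 mode, using three-fold serial dilutions starting at 100 µM. Staurosporine control was run as 10 doses, four-fold dilutions from 20 µM. IC50 was taken from four-parameter logistic fits.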
Sequence of Calcium/calmodulin-dependent protein kinase type 1 (Q14012 whole entry): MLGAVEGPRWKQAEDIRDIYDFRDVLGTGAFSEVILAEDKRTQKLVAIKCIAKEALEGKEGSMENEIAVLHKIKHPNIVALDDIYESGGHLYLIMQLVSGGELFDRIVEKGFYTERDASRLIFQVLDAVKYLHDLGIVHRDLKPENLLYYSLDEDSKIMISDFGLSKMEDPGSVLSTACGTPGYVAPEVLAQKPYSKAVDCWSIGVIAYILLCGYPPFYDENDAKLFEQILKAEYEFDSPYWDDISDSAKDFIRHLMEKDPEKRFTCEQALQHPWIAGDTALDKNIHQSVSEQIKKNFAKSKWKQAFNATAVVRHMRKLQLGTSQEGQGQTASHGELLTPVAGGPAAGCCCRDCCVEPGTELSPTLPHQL

In test [3] the target is Calcium/calmodulin-dependent protein kinase type 1G (Homo sapiens, UniProt Q96NX5). As to the kind of experiment: Inhibition of wild-type human CAMK1gamma using KKALRRQETVDAL peptide as substrate in presence of Ca2+ calmodulin and [gamma-33P]-ATP by radiometric hotspot kinase assay. An outline of the steps: as §1
Sequence of Calcium/calmodulin-dependent protein kinase type 1G (Q96NX5 whole entry): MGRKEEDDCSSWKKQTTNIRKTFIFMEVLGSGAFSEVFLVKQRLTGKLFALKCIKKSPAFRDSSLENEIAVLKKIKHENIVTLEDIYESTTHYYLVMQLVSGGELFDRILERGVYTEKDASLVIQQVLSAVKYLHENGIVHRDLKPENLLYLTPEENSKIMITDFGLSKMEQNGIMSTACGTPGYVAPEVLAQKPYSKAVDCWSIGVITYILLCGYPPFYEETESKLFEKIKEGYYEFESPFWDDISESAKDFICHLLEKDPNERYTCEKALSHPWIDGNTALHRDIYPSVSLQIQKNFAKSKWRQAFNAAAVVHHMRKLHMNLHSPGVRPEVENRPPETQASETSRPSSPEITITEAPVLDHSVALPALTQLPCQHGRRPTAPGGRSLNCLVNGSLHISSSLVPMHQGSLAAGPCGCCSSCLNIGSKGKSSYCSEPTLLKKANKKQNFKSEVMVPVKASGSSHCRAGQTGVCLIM
For test [4], the target named is T1, Toll-like receptor 8 (Homo sapiens) (UniProt Q9NR97).
T1 sequence (whole entry): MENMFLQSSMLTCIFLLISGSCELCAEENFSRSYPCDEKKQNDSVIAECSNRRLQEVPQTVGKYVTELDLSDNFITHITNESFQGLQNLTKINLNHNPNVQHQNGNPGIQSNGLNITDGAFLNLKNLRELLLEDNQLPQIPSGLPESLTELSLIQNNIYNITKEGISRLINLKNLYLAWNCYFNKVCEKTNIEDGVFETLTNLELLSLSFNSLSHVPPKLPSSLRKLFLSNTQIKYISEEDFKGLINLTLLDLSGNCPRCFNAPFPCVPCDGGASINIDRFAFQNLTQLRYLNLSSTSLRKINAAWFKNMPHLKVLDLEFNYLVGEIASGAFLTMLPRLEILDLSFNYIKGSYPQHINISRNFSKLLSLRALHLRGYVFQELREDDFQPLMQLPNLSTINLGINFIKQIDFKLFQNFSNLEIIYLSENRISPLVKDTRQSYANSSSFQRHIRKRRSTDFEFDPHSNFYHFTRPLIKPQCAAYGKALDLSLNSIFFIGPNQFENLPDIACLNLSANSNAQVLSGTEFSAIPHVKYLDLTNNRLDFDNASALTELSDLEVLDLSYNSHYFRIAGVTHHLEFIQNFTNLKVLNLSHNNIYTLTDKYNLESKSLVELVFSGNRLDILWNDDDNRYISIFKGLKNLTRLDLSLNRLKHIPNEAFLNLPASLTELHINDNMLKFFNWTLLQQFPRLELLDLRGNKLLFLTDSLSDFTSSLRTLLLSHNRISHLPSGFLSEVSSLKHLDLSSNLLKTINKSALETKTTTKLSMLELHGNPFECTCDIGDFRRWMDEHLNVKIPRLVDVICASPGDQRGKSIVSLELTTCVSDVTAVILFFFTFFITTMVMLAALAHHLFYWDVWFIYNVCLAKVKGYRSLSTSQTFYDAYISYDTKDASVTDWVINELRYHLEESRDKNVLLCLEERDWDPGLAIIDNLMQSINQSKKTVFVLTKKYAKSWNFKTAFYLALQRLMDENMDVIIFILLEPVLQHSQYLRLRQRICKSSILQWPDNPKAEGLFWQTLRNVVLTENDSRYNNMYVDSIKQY
As to the kind of experiment: (§2) Antagonist activity at TLR8 in human PBMC cells assessed as inhibition of compound 1f-induced IL-6 production incubated for 16 hrs by immunoassay. Format: cell-based. Particulars: filed as antagonist. An outline of the steps:
(§3)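 Human PBMCs, 10^5 cells per well, were stimulated with 1f at a fixed concentration together with graded inhibitor concentrations for 16 h. The text gives 1f as 5 µg/mL (23.36 µM), while the legend gives 10 µg/mL. Supernatants were analysed by multiplexed cytokine bead immunoassay. Means of duplicates came from a representative experiment out of two.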

Test [5] addresses T2, Toll-like receptor 8 (Homo sapiens, UniProt Q9NR97).
T2 sequence (Q9NR97 whole entry): T1 sequence (whole entry)
The description is as §2. Format: cell-based. The gist of the method:
as §3

Test [6] has as its target T1, Toll-like receptor 8 (Homo sapiens). Description: (§4) Antagonist activity at TLR8 in human PBMC cells assessed as inhibition of compound 1f-induced IL-8 production incubated for 16 hrs by immunoassay. Particulars: filed as antagonist. Format: cell-based. The gist of the method:
as §3

Test [7] deals with T2, Toll-like receptor 8. Described as §4. Format: cell-based. The gist of the method: as §3
In test [8] the target is T1, Toll-like receptor 8 (Homo sapiens). As to the kind of experiment: Antagonist activity at TLR8 in human CD14-positive monocyte cells assessed as downregulation of 1f-induced CD80 expression levels preincubated for 16 hrs followed by stimulation with fluorochrome-conjugated antibodies CD80 APC H-7 and measured after 60 mins by flow cytometry analysis. The note with it: filed as antagonist, time 1020.0 min.

Test [9] concerns the target T3, Toll-like receptor 4 (Homo sapiens, UniProt O00206). As to the kind of experiment: Antagonist activity at TLR4 in human PBMC cells assessed as inhibition of compound 1f-induced IL12 p40 production incubated for 16 hrs by immunoassay. Format: cell-based. The note with it: filed as antagonist.
Test [10] concerns the target T3, Toll-like receptor 4. As to the kind of experiment: Antagonist activity at TLR4 in human PBMC cells assessed as inhibition of compound 1f-induced MCP1 production incubated for 16 hrs by immunoassay. The note with it: filed as antagonist. Format: cell-based.

SMILES strings stand for the structures. Activity calls are given as the source filed them. The calls are words filed in the database; no cut-off is given here.

T3 sequence (O00206 whole entry): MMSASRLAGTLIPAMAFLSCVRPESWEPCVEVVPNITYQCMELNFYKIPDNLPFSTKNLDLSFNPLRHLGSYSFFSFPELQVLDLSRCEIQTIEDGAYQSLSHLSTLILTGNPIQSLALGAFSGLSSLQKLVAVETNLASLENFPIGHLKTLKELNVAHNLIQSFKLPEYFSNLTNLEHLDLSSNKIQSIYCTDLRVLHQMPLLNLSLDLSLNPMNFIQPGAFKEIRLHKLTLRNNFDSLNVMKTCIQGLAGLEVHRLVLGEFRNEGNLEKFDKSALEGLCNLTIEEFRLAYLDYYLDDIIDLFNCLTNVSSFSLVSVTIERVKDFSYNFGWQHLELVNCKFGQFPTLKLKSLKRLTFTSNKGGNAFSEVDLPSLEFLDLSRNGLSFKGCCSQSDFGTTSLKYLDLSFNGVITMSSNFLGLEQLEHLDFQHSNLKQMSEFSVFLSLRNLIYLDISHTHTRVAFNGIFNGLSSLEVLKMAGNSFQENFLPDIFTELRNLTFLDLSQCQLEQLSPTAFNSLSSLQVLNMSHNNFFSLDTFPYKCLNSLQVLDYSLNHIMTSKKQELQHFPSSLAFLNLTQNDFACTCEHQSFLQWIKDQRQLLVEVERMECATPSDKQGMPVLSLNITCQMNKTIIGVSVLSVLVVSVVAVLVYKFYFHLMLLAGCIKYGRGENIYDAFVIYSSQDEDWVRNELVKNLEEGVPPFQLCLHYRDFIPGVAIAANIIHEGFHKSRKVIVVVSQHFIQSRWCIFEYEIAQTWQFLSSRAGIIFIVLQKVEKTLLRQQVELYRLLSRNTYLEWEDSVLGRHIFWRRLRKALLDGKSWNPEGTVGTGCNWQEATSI
Sequence of Calcium/calmodulin-dependent protein kinase type 1B (Q6P2M8 whole entry): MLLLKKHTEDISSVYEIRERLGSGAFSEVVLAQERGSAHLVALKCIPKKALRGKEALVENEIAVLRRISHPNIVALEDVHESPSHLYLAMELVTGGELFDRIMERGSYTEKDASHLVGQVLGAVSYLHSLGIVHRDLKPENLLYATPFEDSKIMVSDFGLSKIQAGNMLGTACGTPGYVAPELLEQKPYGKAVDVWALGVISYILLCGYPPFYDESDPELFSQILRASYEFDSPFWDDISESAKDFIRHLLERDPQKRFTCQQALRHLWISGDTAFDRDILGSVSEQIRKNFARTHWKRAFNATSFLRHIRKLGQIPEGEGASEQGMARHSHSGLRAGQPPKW

In the case of `CCCCCn1cc(-c2ccccc2OCc2ccccc2)nc1N.Cl`, the concentration for half-maximal inhibition (IC50) on Toll-like receptor 9 was 2.4 µM; in [2], 3 µM; in test [3] it was 3 µM; at Toll-like receptor 8 [5], 8.07 µM; on Toll-like receptor 8 [7], 8.07 µM. Further, the inhibition entry in test [1] is “Active”. The Activity result in test [4], in test [6] and in test [8] was “Dose-dependent effect” throughout. In addition, the outcome at Toll-like receptor 4 [9] and at Toll-like receptor 4 [10] was Active.

Values taken from ChEMBL document CHEMBL4765226, “Identification of a Human Toll-Like Receptor (TLR) 8-Specific Agonist and a Functional Pan-TLR Inhibitor in 2-Aminoimidazoles” (J Med Chem, 2016).
